Reference: ChEMBL document CHEMBL4359823, “Switching on the activity of 1,5-diaryl-pyrrole derivatives against drug-resistant ESKAPE bacteria: Structure-activity relationships and mode of action studies” (Eur J Med Chem, 2019)
≈ marks a conversion by molar mass, not a printed value. Calls of active or inactive are those of the source. The rule behind the calls is not given here.

Legend:
Topoisomerase IV = Topoisomerase IV (Staphylococcus aureus, UniProt P0C1S7+P0C1U9); assay: Inhibition of Staphylococcus aureus topoisomerase-4 expressed in Escherichia coli assessed as relaxation of pBR322 substrate measured after 30 mins by agarose gel electrophoresis
Staphylococcus aureus [1] = assay: Antibacterial activity against Staphylococcus aureus NCTC13616 assessed as generation of drug resistance at 2 times MIC measured after 48 hrs by agar-based microbroth dilution method; format: functional
Procedure, shortened: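 Agar method: exponentially growing bacteria, in known numbers, plated on agar with doubling compound concentrations at and above the MIC; incubated 48 hours. Colonies growing above the MIC were picked and re-tested by microbroth MIC for raised resistance. Resistance frequency reported at 2xMIC.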

Enterococcus faecalis [2] = assay: Antibacterial activity against vancomycin sensitive Enterococcus faecalis NCTC775 measured after overnight incubation by microbroth dilution method; format: functional
Procedure, shortened: (§1)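 Microbroth dilution: DMSO stocks diluted in water, 2-fold series. Overnight TSB cultures back-diluted to OD 0.01 and mixed 1:1 with compound. Incubated overnight at 37 °C; MIC taken as lowest concentration without visible growth (<0.1 OD600). Run in duplicate; matching DMSO levels checked for effect on growth.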

Enterococcus faecalis [3] = assay: Antibacterial activity against vancomycin resistant Enterococcus faecalis NCTC12201 measured after overnight incubation by microbroth dilution method; format: functional
Procedure, shortened: as §1

Acinetobacter baumannii [4] = assay: Antibacterial activity against Acinetobacter baumannii ATCC 17978 measured after overnight incubation by microbroth dilution method; format: functional
Procedure, shortened: (§2)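 Microbroth dilution MIC. Compound DMSO stocks were diluted in water as a 2-fold series. Overnight TSB cultures were back-diluted to OD 0.01 and mixed 1:1 with compound. Plates were incubated overnight at 37 °C. MIC was the lowest concentration without visible growth (<0.1 OD600), run in duplicate.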

Klebsiella pneumoniae [5] = assay: Antibacterial activity against Klebsiella pneumoniae M6 measured after overnight incubation by microbroth dilution method; format: functional
Procedure, shortened: as §2

Pseudomonas aeruginosa [6] = assay: Antibacterial activity against Pseudomonas aeruginosa NCTC13437 measured after overnight incubation in presence of phenylalanine arginine beta-naphthylamide by microbroth dilution method; format: functional
Procedure, shortened: as §2

Enterococcus faecalis [7] = assay: Antibacterial activity against vancomycin resistant Enterococcus faecalis NCTC12204 measured after overnight incubation by microbroth dilution method; format: functional
Procedure, shortened: as §1

Klebsiella pneumoniae [8] = assay: Antibacterial activity against Klebsiella pneumoniae NCTC13368 measured after overnight incubation by microbroth dilution method; format: functional
Procedure, shortened: as §2

Klebsiella pneumoniae [9] = assay: Antibacterial activity against Klebsiella pneumoniae NCTC13368 measured after overnight incubation in presence of phenylalanine arginine beta-naphthylamide by microbroth dilution method; format: functional
Procedure, shortened: as §2

Staphylococcus aureus [10] = assay: Bacteriostatic activity against methicillin resistant Staphylococcus aureus NCTC13616 at 4 times MIC measured at 0 to 24 hrs by time kill assay
Klebsiella pneumoniae [11] = assay: Antibacterial activity against Klebsiella pneumoniae NCTC13368 measured after overnight incubation in presence of polymyxin B nonapeptide by microbroth dilution method; format: functional
Staphylococcus aureus [12] = assay: Antibacterial activity against methicillin sensitive Staphylococcus aureus NCTC 6571 measured after overnight incubation by microbroth dilution method; format: functional
Procedure, shortened: as §1

Pseudomonas aeruginosa [13] = assay: Antibacterial activity against Pseudomonas aeruginosa NCTC13437 measured after overnight incubation by microbroth dilution method; format: functional
Procedure, shortened: as §2

Enterococcus faecium = assay: Antibacterial activity against Enterococcus faecium NCTC12204 assessed as generation of drug resistance at 2 times MIC measured after 48 hrs by agar-based microbroth dilution method
DNA gyrase = DNA gyrase (Staphylococcus aureus, UniProt P0A0K8+P20831, S84L); assay: Inhibition of Staphylococcus aureus DNA gyrase S84L mutant; format: protein-complex assay
Staphylococcus aureus [14] = assay: Antibacterial activity against methicillin resistant Staphylococcus aureus NCTC13616 measured after overnight incubation by microbroth dilution method; format: functional
Procedure, shortened: as §1

Klebsiella pneumoniae [15] = assay: Antibacterial activity against Klebsiella pneumoniae M6 measured after overnight incubation in presence of phenylalanine arginine beta-naphthylamide by microbroth dilution method; format: functional
Procedure, shortened: as §2

HeLa = assay: Cytotoxicity again human HeLa cells measured after 24 hrs by XTT assay; format: cell-based
Procedure, shortened: (§3)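 Cells were grown in EMEM with glutamine, 10% FBS and non-essential amino acids at 37 °C, 10% CO2. Seeding was 1 x 10^5 cells/mL (HEK293) or 4 x 10^4 cells/mL (HeLa), then 24 h adherence. Doubling compound dilutions were applied for 24 h. XTT/PMS was added for 4 h in the dark, with absorbance read at 450 nm. Untreated cells were the 100% control and water-treated cells the 0% control; IC50 was fitted.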

Pseudomonas aeruginosa [16] = assay: Antibacterial activity against Pseudomonas aeruginosa PAO1 measured after overnight incubation in presence of polymyxin B nonapeptide by microbroth dilution method; format: functional
Klebsiella pneumoniae [17] = assay: Antibacterial activity against Klebsiella pneumoniae M6 measured after overnight incubation in presence of polymyxin B nonapeptide by microbroth dilution method; format: functional
Pseudomonas aeruginosa [18] = assay: Antibacterial activity against Pseudomonas aeruginosa NCTC13437 measured after overnight incubation in presence of polymyxin B nonapeptide by microbroth dilution method; format: functional
Escherichia coli [19] = assay: Antibacterial activity against Escherichia coli NCTC12923 measured after overnight incubation by microbroth dilution method; format: functional
Procedure, shortened: as §2

Acinetobacter baumannii [20] = assay: Antibacterial activity against Acinetobacter baumannii AYE measured after overnight incubation in presence of phenylalanine arginine beta-naphthylamide by microbroth dilution method; format: functional
Procedure, shortened: as §2

Acinetobacter baumannii [21] = assay: Antibacterial activity against Acinetobacter baumannii ATCC 17978 measured after overnight incubation in presence of polymyxin B nonapeptide by microbroth dilution method; format: functional
HEK293 = assay: Cytotoxicity again human HEK293 cells measured after 24 hrs by XTT assay; format: cell-based; conditions: HEK293, 24 h
Procedure, shortened: as §3

Escherichia coli [22] = assay: Antibacterial activity against Escherichia coli NCTC12923 measured after overnight incubation in presence of polymyxin B nonapeptide by microbroth dilution method; format: functional
Enterococcus faecalis [23] = assay: Bacteriostatic activity against vancomycin resistant Enterococcus feacalis NCTC12204 at 4 times MIC measured at 0 to 24 hrs by time kill assay
Acinetobacter baumannii [24] = assay: Antibacterial activity against Acinetobacter baumannii AYE measured after overnight incubation by microbroth dilution method; format: functional
Procedure, shortened: as §2

Acinetobacter baumannii [25] = assay: Antibacterial activity against Acinetobacter baumannii ATCC 17978 measured after overnight incubation in presence of phenylalanine arginine beta-naphthylamide by microbroth dilution method; format: functional
Procedure, shortened: as §2

Staphylococcus aureus [26] = assay: Antibacterial activity against methicillin resistant Staphylococcus aureus NCTC13277 measured after overnight incubation by microbroth dilution method; format: functional
Procedure, shortened: as §1

Acinetobacter baumannii [27] = assay: Antibacterial activity against Acinetobacter baumannii AYE measured after overnight incubation in presence of polymyxin B nonapeptide by microbroth dilution method; format: functional
Escherichia coli [28] = assay: Antibacterial activity against Escherichia coli NCTC12923 measured after overnight incubation in presence of phenylalanine arginine beta-naphthylamide by microbroth dilution method; format: functional
Procedure, shortened: as §2

[29] = Inhibition of Staphylococcus aureus DNA gyrase subunit A2B2 using relaxed pBR322 DNA as substrate measured after 30 mins in presence of ATP by ethidium bromide-based gel electrophoresis
Procedure, shortened: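 Supercoiling assay with S. aureus wild-type or S84L gyrase and relaxed pBR322, with or without varying compound, at 37 °C for 30 min. The reaction was stopped with STEB and extracted with chloroform:isoamyl alcohol (24:1). The aqueous phase was run on a 1% agarose gel and the supercoiled band quantified. IC50 came from at least three independent replicates.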

Pseudomonas aeruginosa [30] = assay: Antibacterial activity against Pseudomonas aeruginosa PAO1 measured after overnight incubation by microbroth dilution method; format: functional
Procedure, shortened: as §2

Pseudomonas aeruginosa [31] = assay: Antibacterial activity against Pseudomonas aeruginosa PAO1 measured after overnight incubation in presence of phenylalanine arginine beta-naphthylamide by microbroth dilution method; format: functional
Procedure, shortened: as §2

Staphylococcus aureus [32] = assay: Bactericidal activity against methicillin resistant Staphylococcus aureus NCTC13616 at 4 times MIC measured at 0 to 24 hrs by time kill assay; format: functional, organism-based
Procedure, shortened: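 Overnight cultures back-diluted to OD 0.01 in glass universals, compound added at 4 x MIC, 37 °C with shaking at 200 rpm. Sampled at 0, 2, 4, 6 and 24 h; CFU/mL counted by Miles-Misra; untreated control included.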

Compound | Activity (Staphylococcus aureus [1]) | MIC (Enterococcus faecalis [2]) [µg/mL] | MIC (Enterococcus faecalis [3]) [µg/mL] | MIC (Acinetobacter baumannii [4]) [µg/mL] | MIC (Klebsiella pneumoniae [5]) [µg/mL] | MIC (Pseudomonas aeruginosa [6]) [µg/mL] | MIC (Enterococcus faecalis [7]) [µg/mL] | MIC (Klebsiella pneumoniae [8]) [µg/mL] | MIC (Klebsiella pneumoniae [9]) [µg/mL] | MIC (Klebsiella pneumoniae [11]) [µg/mL] | MIC (Staphylococcus aureus [12]) [µg/mL] | MIC (Pseudomonas aeruginosa [13]) [µg/mL] | Activity (Enterococcus faecium) | IC50 (DNA gyrase) [µM] | MIC (Staphylococcus aureus [14]) [µg/mL] | MIC (Klebsiella pneumoniae [15]) [µg/mL] | IC50 (HeLa) [µg/mL] | MIC (Pseudomonas aeruginosa [16]) [µg/mL] | MIC (Klebsiella pneumoniae [17]) [µg/mL] | MIC (Pseudomonas aeruginosa [18]) [µg/mL] | also measured
Cc1c(CNC2CCC(NC(=N)N)CC2)cc(-c2ccc(Cl)cc2)n1-c1ccc(Cl)cc1 (stereo not given) | <7.6e-08 | 8 (≈ 17 µM) | 16 (≈ 34 µM) | 16 (≈ 34 µM) | 32 (≈ 68 µM) | 64 | 4 (≈ 8.5 µM) | 128 (≈ 272 µM) | 128 | 128 | 2 (≈ 4.25 µM) | 16 (≈ 34 µM) | <9.4e-08 | 15.4 | 2 to 4 (≈ 4.25 to 8.5 µM) | 64 | 11.7 to 18.9 (≈ 24.8 to 40.2 µM) | 128 | 64 | 16 | IC50 (Topoisomerase IV): 61.2 µM; Activity (Staphylococcus aureus [10]): Active; MIC (Escherichia coli [19]): 8 µg/mL (≈ 17 µM); MIC (Acinetobacter baumannii [20]): 64 µg/mL; MIC (Acinetobacter baumannii [21]): 16 µg/mL; IC50 (HEK293): 11.7 to 18.9 µg/mL (≈ 24.8 to 40.2 µM); MIC (Escherichia coli [22]): 4 µg/mL; Activity (Enterococcus faecalis [23]): Active; MIC (Acinetobacter baumannii [24]): 64 to 128 µg/mL (≈ 136 to 272 µM); MIC (Acinetobacter baumannii [25]): 16 µg/mL; MIC (Staphylococcus aureus [26]): 4 µg/mL (≈ 8.5 µM); MIC (Acinetobacter baumannii [27]): 32 µg/mL; MIC (Escherichia coli [28]): 8 µg/mL; IC50 [29]: 7.48 µg/mL; MIC (Pseudomonas aeruginosa [30]): 128 µg/mL (≈ 272 µM); MIC (Pseudomonas aeruginosa [31]): 128 µg/mL
Cc1c(CNC2CCCCC2)cc(-c2ccc(C(C)C)cc2)n1-c1ccc(Cl)cc1 | <7.6e-08 | 4 (≈ 9.5 µM) | 4 (≈ 9.5 µM) | 32 (≈ 76 µM) | > 128 | > 128 | 2 (≈ 4.75 µM) | > 128 | > 128 | > 128 | 4 (≈ 9.5 µM) | > 128 | <9.4e-08 | 69.1 | 4 (≈ 9.5 µM) | > 128 | 2.4 to 3 (≈ 5.7 to 7.13 µM) | 8 | 128 | 32 | Activity (Staphylococcus aureus [32]): Active; MIC (Escherichia coli [19]): > 128 µg/mL; MIC (Acinetobacter baumannii [20]): 8 µg/mL; MIC (Acinetobacter baumannii [21]): 2 µg/mL; IC50 (HEK293): 2.4 to 3 µg/mL (≈ 5.7 to 7.13 µM); MIC (Escherichia coli [22]): 2 µg/mL; Activity (Enterococcus faecalis [23]): Active; MIC (Acinetobacter baumannii [24]): > 128 µg/mL; MIC (Acinetobacter baumannii [25]): 8 µg/mL; MIC (Staphylococcus aureus [26]): 4 µg/mL (≈ 9.5 µM); MIC (Acinetobacter baumannii [27]): 8 µg/mL; MIC (Escherichia coli [28]): 16 µg/mL; MIC (Pseudomonas aeruginosa [30]): > 128 µg/mL; MIC (Pseudomonas aeruginosa [31]): > 128 µg/mL
